Measured values of several laboratories.
Lines come from different studies, so protocols differ.
Target: Myosin light chain kinase, smooth muscle (MYLK, Homo sapiens, UniProt Q15746)

| SMILES | test | setting | remaining binding [%] |
| --- | --- | --- | --- |
| CN(c1nccc(-c2cnn3ncccc23)n1)C1CC1 | binding | 1 µM | 100 |
| CS(=O)(=O)N1CCCC(NC(=O)[C@H](CCC2CCCCC2)NC(=O)c2ccc(CNC(=O)c3cnc4ccccn34)cc2)C1 (stereo partly drawn) | cell-free assay, competition with immobilised ligand | 0.1 µM | 100 |
| CN(C)c1nccc(-c2cnc3ncccn23)n1 | binding | 1 µM | 94 |
| Nc1ncc2c(n1)-c1c([nH]c3ccc(C#CC4CC4)cc13)CCCC2 | binding, competition with immobilised ligand | 1 µM | 92 |
| NS(=O)(=O)c1cc(NC(=O)C2(c3ccccc3Cl)CC2)ccc1Oc1cccc(Cl)c1 | cell-free assay, competition with immobilised ligand | 1 µM | 72 |
| CN(CCCC(F)(F)F)c1nccc(-c2cnn3ncccc23)n1 | binding | 1 µM | 100 |
| c1cncc(-c2cccc(Nc3nccc(NC4CCCCC4)n3)c2)c1 | binding, competition with immobilised ligand | 10 µM | 62 |
| N[C@@H]1CCN(c2nccc(-c3cnn4ncccc34)n2)C1 | binding | 1 µM | 100 |
| C=CC(=O)N1CCC(C(=O)NCC(=O)N2CCN(c3nc(-c4cnc(N)nc4C(F)F)nc(N4CCOCC4)n3)CC2)CC1 | binding, competition with immobilised ligand | 1 µM | 61 |
| CC(=O)c1c(NS(C)(=O)=O)c2cc(-c3ccc(Cl)cc3)c(-c3ccc(Cl)cc3Cl)nc2n(C)c1=O | cell-free assay, competition with immobilised ligand | 1 µM | 93 |
| CNC(=O)[C@@H]1CC[C@@H](n2c(-c3ccc4cnccc4c3)nc3ccc(C(=O)NCc4cccc(C(N)=O)c4)cc32)C1 | binding, competition with immobilised ligand | 1 µM | 100 |
| C[C@H]1CCN(c2nccc(-c3cnn4ncccc34)n2)C1 | binding | 1 µM | 91 |
| Cc1cnc(Nc2ccc(C(=O)N3CCC(N4CCCC4)CC3)cc2)nc1-c1cc2ccccc2s1 | binding, competition with immobilised ligand | 1 µM | 15 |
| COc1ncc2cc3ccccc3nc2c1C#N | binding, competition with immobilised ligand | 5 µM | 92 |
| O=C(Nc1c[nH]nc1C(=O)NC1CCNCC1)c1cc(F)cc(F)c1 | binding, competition with immobilised ligand | 1 µM | 100 |
| C[C@@]1(Cc2ccc(C#N)cc2)C(=O)N(c2cc(Cl)cc(Cl)c2)c2ncc(C(=O)NC3(c4nc(C5CCC5)no4)CC3)n21 | cell-free assay, competition with immobilised ligand | 1 µM | 100 |
| c1cnn2ncc(-c3ccnc(N4CCC45COC5)n3)c2c1 | binding | 1 µM | 84 |
| C[C@@H]1CN(c2cc(-c3nn(C)c4ccc(OC5(C)CC5)cc34)ncn2)C[C@H](C)O1 | cell-free assay, competition with immobilised ligand | 1 µM | 64 |
| O=C(NCCCN1CCOCC1)c1ccc(Nc2ncc(Cl)c(-c3ccc(Cl)s3)n2)cc1 | binding, competition with immobilised ligand | 1 µM | 89 |
| O=C(NCc1ncc(C(F)(F)F)cc1Cl)c1ccc2c(c1)C1(CCS(=O)(=O)CC1)[C@H](C1CC1)N2S(=O)(=O)c1ccc(F)cc1 | cell-free assay, competition with immobilised ligand | 1 µM | 77 |
| O=C(c1ccc(Nc2ncc(Cl)c(-c3cc4ccccc4s3)n2)cc1)N1CCC(N2CCCC2)CC1 | binding, competition with immobilised ligand | 1 µM | 54 |
